# This excerpt belongs to a sample that is enriched for hits.
# Insulin prom act: activators of insulin promoter-driven GFP, primary screen, imaging, TRM-6 cells (human fetal islet line), eGFP reporter, cell count; plate-scaled: unstimulated 0, stimulated control 100; activation, % at 2 µM; 130,000 compounds, 0.81% hits;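 active = activation at 2 µM above a set limit, confirmed on inspection of the cell images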;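 note: share of cells whose green reporter signal exceeds an intensity cutoff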
#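 System – TRM-6 insulin promoter–eGFP reporter cells · Probe or stimulus – 0.75 µM tamoxifen as reporter inducer · Dosing – single-point 2 µM compound dose · Incubation – tamoxifen pre-incubation 15 h overnight, then compound exposure 48 h at 37 °C · Measured by – fixed-cell fluorescence microscopy, eGFP plus Hoechst · Evaluation – percent GFP-positive cells normalized to per-plate controls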
# An asterisk follows results filed as active.
SMILES,Insulin prom act
CCCn1c(OC)nc2c1c(=O)n(C)c(=O)n2C,0
CCc1nnc(NC(=O)CSc2nc(-c3ccc(OC)cc3)ns2)s1,-25
COc1ccc(CNC(=O)Cc2nn(C)c(=O)c3ccccc23)cc1,3
COc1cccc(/C=N/NC(=O)c2nc(-c3ccccc3)cc(-c3ccccc3)n2)c1,-3
COC(=O)c1ccc(Oc2coc3cc(OCc4ccc([N+](=O)[O-])cc4)ccc3c2=O)cc1,3
CCOC(=O)c1[nH]c(C)c(C(=O)OCC(=O)N(C)C2CCS(=O)(=O)C2)c1C (stereo unspecified),0
O=C(O/N=C/c1cccc([N+](=O)[O-])c1)C1CC1,209*
O=C(c1cc(C2CC2)nc2ccc(Br)cc12)N1N=C(C(F)F)CC1(O)C(F)F (stereo unspecified),108
Cc1ccc(C2CC(=O)c3cnn(-c4nc(C)cc(C)n4)c3C2)cc1 (stereo unspecified),131
N#C/C(C(=O)N1CCOCC1)=C1/SC(Cc2ccccc2Cl)C(=O)N1c1ccccc1 (stereo unspecified),107
COCC(=O)N(c1ccc(C(C)C)cc1)C1C=CS(=O)(=O)C1 (stereo unspecified),422*
c1ccc(-c2nc(-c3ccncc3)no2)cc1,-80
COc1ccc(CCNC(=O)/C=C/C(=O)O)cc1,0
NS(=O)(=O)c1ccc(CCNC(=O)CN2CCCCCC2)cc1,7
COC(=O)c1sc2cc([N+](=O)[O-])cc(SCC(C)C)c2c1N,590*
Cc1ccc(CNC(=O)C(Cc2ccccc2)NS(=O)(=O)c2cccs2)cc1 (stereo unspecified),96*
CCOC(=O)c1[nH]c2ccccc2c1NC(=O)c1ccc(S(=O)(=O)N2CCCC2)cc1,2
O=S1(=O)C=C(SCc2ccc(Cl)c(Cl)c2)Nc2ccccc21,7
CCCCNC(=O)c1ccc(CNc2c(N3CCC(C(=O)OCC)CC3)c(=O)c2=O)cc1,-5
O=C(c1ccc(Cn2c(=S)[nH]c3cc4c(cc3c2=O)OCO4)cc1)N1CCN(c2ncccn2)CC1,7
O=P(COCCCCCOCP(=O)(c1ccccc1)c1ccccc1)(c1ccccc1)c1ccccc1,131
COc1nc(Nc2ccc([N+](=O)[O-])cc2)nc(NC(C)C)n1,4
COc1ccc(OC)c(C2C3CN(C(C)C)CC=C3C(C#N)=C(N)C2(C#N)C#N)c1 (stereo unspecified),479*
CS(=O)(=O)n1nc(-c2ccc(Cl)cc2)nc1SCc1ccccc1,-7
CC1Cc2ccccc2N1C(=O)CO/N=C/c1ccc(OC(F)F)cc1 (stereo unspecified),7
SMILES,Insulin prom act
CCCc1cc(=O)oc2cc(Oc3ncccn3)ccc12,154*
O=C(CSc1nnnn1-c1cccc2c1CCCC2)NC1CCCC1,-3
COC(=O)Cn1c(C)nc2c(sc3nc(C)cc(C)c32)c1=O,5
COc1ccc(OC)c(NC(=O)C2CCCN(S(=O)(=O)c3cccc4nsnc34)C2)c1 (stereo unspecified),0
Cc1cccc2cc(CN(Cc3ccccc3)C(=O)N3CCOCC3)c3nnnn3c12,148
CCCNC(=O)NC(=O)CSc1cccc(C(F)(F)F)c1,146
Cc1ccc(C)c2[nH]c(=O)c(C(c3nnnn3C(C)(C)C)N3CC=C(c4ccc(F)cc4)CC3)cc12 (stereo unspecified),4
CCCC(=O)Nc1ccc(C(=O)Nc2nnc(COCC)s2)cc1,408*
O=C(O)CCC(=O)N1CCN(c2cccc(Cl)c2)CC1,467*
CCOc1ccc2c(c1)-c1c(ssc1=S)C(C)(C)N2C(=O)c1ccco1,-7
COC(=O)CCN(C(=O)c1cc([N+](=O)[O-])cc([N+](=O)[O-])c1)c1ccccn1,0
COc1ccc(C(=O)CCNc2ccc3c(c2)OCCO3)cc1,356*
CCC(=O)c1ccc(OCC(=O)NCC2(N3CCCCC3)CCCCC2)cc1,7
CC(C)(C)OC(=O)N1CCC[C@H]1c1nnc(SCc2ccccc2F)o1,0
O=C(NCCc1ccccn1)C1CCN(S(=O)(=O)c2ccc3ccccc3c2)CC1,106
O=c1c2ccccc2nc2sc3ccccc3n12,9
C=C(Cl)COc1ccc2c(CCC)cc(=O)oc2c1,293
O=C(COC(=O)COc1ccc(Cl)cc1Cl)Nc1cccnc1Cl,7
FCCCOc1ccc(CN2CCN(c3ccccc3F)CC2)cc1,-3
COc1ccc(N2CCN(C(=O)CNS(=O)(=O)c3ccc(C)cc3)CC2)cc1,6
O=C(CCSCCC(=O)NCCN1CCOCC1)NCCN1CCOCC1,-7
COc1ccc(Br)cc1C(=O)Nc1ccccc1-c1ccccc1,-3
CCOc1ccc(C2N(c3cc(C)on3)C(=O)C3CCCN32)cc1OC (stereo unspecified),120*
COCCNC(=O)c1cn(C)c2ccccc2c1=O,0
COc1cc(/C=N/NC(=O)c2ccncc2)ccc1OCc1cnc(Cl)s1,240*
Cc1ccc(NS(=O)(=O)c2ccc(CCC(=O)N3CCOCC3)cc2)cc1,188
Cc1ccc(CN(Cc2ccco2)S(=O)(=O)c2ccc(S(=O)(=O)NCC3CCCO3)cc2)cc1 (stereo unspecified),0

# Screens (PubChem BioAssay)
